Experimental data reported in ChEMBL document CHEMBL4422632, “Design of Novel Inhibitors of Human Thymidine Phosphorylase: Synthesis, Enzyme Inhibition, in Vitro Toxicity, and Impact on Human Glioblastoma Cancer” (J Med Chem, 2019).
Calls of active or inactive are those of the source. The rule behind the calls is not given here.

Key:
[1] = Cytotoxicity against human HepG2 cells assessed as cell viability at 250 uM after 72 hrs by MTT assay relative to control; format: cell-based; details: read-out: Activity
In short: (§1)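 Cells grown in DMEM with 10% FBS at 37 °C, 5% CO₂; seeded 2 x 10³ cells/well, adhered 24 h, then exposed 72 h. MTT: 1 mg/mL for 3 h, formazan in DMSO, absorbance 595 nm. NRU: neutral red 25 µg/mL in serum-free medium for 3 h, desorbed in ethanol:acetic acid:water. Viability as % of untreated control; mean ± SEM of three to five independent experiments in triplicate.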

[2] = Cytotoxicity against human HepG2 cells assessed as cell viability at 1000 uM after 72 hrs by MTT assay relative to control; format: cell-based; details: read-out: Activity; in short: as §1
[3] = Cytotoxicity against human HepG2 cells assessed as cell viability at 100 uM after 72 hrs by neutral red uptake-based assay relative to control; details: read-out: Activity; in short: as §1
[4] = Cytotoxicity against human HepG2 cells assessed as cell viability at 250 uM after 72 hrs by neutral red uptake-based assay relative to control; details: read-out: Activity; in short: as §1
[5] = Cytotoxicity against human HepG2 cells assessed as cell viability at 1000 uM after 72 hrs by neutral red uptake-based assay relative to control; details: read-out: Activity; in short: as §1
[6] = Cytotoxicity against African green monkey Vero cells assessed as cell viability at 25 uM after 72 hrs by MTT assay relative to control; format: cell-based; details: chlorocebus sabaeus, read-out: Activity; in short: as §1
[7] = Cytotoxicity against African green monkey Vero cells assessed as cell viability at 100 uM after 72 hrs by neutral red uptake-based assay relative to control; details: chlorocebus sabaeus, read-out: Activity; in short: as §1
[8] = Cytotoxicity against human HaCaT cells assessed as cell viability at 25 uM after 72 hrs by MTT assay relative to control; format: cell-based; details: read-out: Activity; in short: as §1
[9] = Cytotoxicity against human HaCaT cells assessed as cell viability at 250 uM after 72 hrs by MTT assay relative to control; format: cell-based; details: read-out: Activity; in short: as §1
[10] = Cytotoxicity against human HaCaT cells assessed as cell viability at 1000 uM after 72 hrs by MTT assay relative to control; format: cell-based; details: read-out: Activity; in short: as §1
[11] = Cytotoxicity against human HaCaT cells assessed as cell viability at 250 uM after 72 hrs by neutral red uptake-based assay relative to control; details: read-out: Activity; in short: as §1
[12] = Cytotoxicity against mouse RAW264.7 cells assessed as cell viability at 25 uM after 72 hrs by MTT assay relative to control; format: cell-based; details: read-out: Activity
In short: (§2)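 Cells kept in DMEM with 10% heat-inactivated FBS, 1% penicillin-streptomycin and 0.1% fungizone at 37 °C, 5% CO₂. U-87 MG seeded at 2 x 10^3 cells/well, RAW 264.7 at 5 x 10^2, adhered 24 h, then exposed 72 h. MTT: 1 mg/mL for 3 h, formazan in DMSO, A595. NRU: 25 μg/mL dye, 3 h, ethanol:acetic acid:water desorb. Untreated wells = 100%; three to five independent experiments in triplicate.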

[13] = Cytotoxicity against mouse RAW264.7 cells assessed as cell viability at 100 uM after 72 hrs by MTT assay relative to control; format: cell-based; details: read-out: Activity; in short: as §2
[14] = Cytotoxicity against mouse RAW264.7 cells assessed as cell viability at 250 uM after 72 hrs by MTT assay relative to control; format: cell-based; details: read-out: Activity; in short: as §2
[15] = Cytotoxicity against mouse RAW264.7 cells assessed as cell viability at 500 uM after 72 hrs by MTT assay relative to control; format: cell-based; details: read-out: Activity; in short: as §2
[16] = Cytotoxicity against mouse RAW264.7 cells assessed as cell viability at 25 uM after 72 hrs by neutral red uptake-based assay relative to control; details: read-out: Activity; in short: as §2
[17] = Cytotoxicity against mouse RAW264.7 cells assessed as cell viability at 50 uM after 72 hrs by neutral red uptake-based assay relative to control; details: read-out: Activity; in short: as §2
[18] = Cytotoxicity against human U87MG cells assessed as cell viability at 100 uM after 72 hrs by MTT assay relative to control; format: cell-based, U-87MG ATCC; details: read-out: Activity; in short: as §1
[19] = Cytotoxicity against human U87MG cells assessed as cell viability at 1000 uM after 72 hrs by MTT assay relative to control; format: cell-based, U-87MG ATCC; details: read-out: Activity; in short: as §1
[20] = Cytotoxicity against human U87MG cells assessed as cell viability at 25 uM after 72 hrs by neutral red uptake-based assay relative to control; design: species or system U-87MG ATCC; details: read-out: Activity; in short: as §2
[21] = Cytotoxicity against human U87MG cells assessed as cell viability at 500 uM after 72 hrs by neutral red uptake-based assay relative to control; design: species or system U-87MG ATCC; details: read-out: Activity; in short: as §2
[22] = Cytotoxicity against human U87MG cells assessed as cell viability at 1000 uM after 72 hrs by neutral red uptake-based assay relative to control; design: species or system U-87MG ATCC; details: read-out: Activity; in short: as §2
[23] = Cmax in CF1 mouse at 50 mg/kg, ip by non-compartmental analysis; format: ADME, organism-based; design: dose 50 mg/kg, route intraperitoneal; details: in vivo
In short: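 Male CF1 mice received a single ip injection of 50 mg/kg in 0.9% saline; 3 animals per time point, killed 0.03, 0.08, 0.25, 0.5, 1 and 2 h after dosing; blood collected in heparin tubes.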

[24] = AUCM (0 to infinity) in CF1 mouse at 50 mg/kg, ip by non-compartmental analysis; format: ADME, organism-based; details: in vivo
[25] = MRT in CF1 mouse at 50 mg/kg, ip by non-compartmental analysis; format: ADME, organism-based; details: in vivo
[26] = Toxicity in nude BALB/c mouse xenografted with human U87MG cells assessed as reduction in body weight at 50 mg/kg, […]; format: organism-based; details: in vivo, ip, 120 h
[27] = tested on: U-87 MG; test: Anti-angiogenic activity in tumor of human U87MG cells xenografted in nude BALB/c mouse assessed as reduction in CD31 staining at 50 mg/kg, ip administered for 14 days by immunohistochemistry; format: functional, organism-based; details: U-87MG ATCC
In short: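 Male nude mice bearing subcutaneous right-flank xenografts of 5 x 10⁵ U-87 MG cells; dosing began at about 50 mm³ tumors, ip daily for 14 days. Tumors formalin-fixed, paraffin sections 3 µm; citrate pH 6 antigen retrieval at 95-98 °C; primary antibody overnight at 4 °C, HRP secondary, DAB. Positive area quantified by optical density at x200, 4 images per tumor; mean ± SEM, one-way ANOVA with Dunnett.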

[28] = tested on: U-87 MG; test: Induction of apoptosis in human U87MG cells xenografted in BALB/c nude mouse assessed as caspase-3 levels at 50 mg/kg, ip after 14 days by immunohistochemistry; format: functional, organism-based; details: U-87MG ATCC
In short: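 Male BALB/c nude mice implanted subcutaneously with 5 x 10⁵ U-87 MG cells in the right flank. Treated IP at 50 mg/kg/day for 14 days, with saline controls, starting once tumors reached about 50 mm³. Tumors fixed in formaldehyde and cut at 3 µm. Citrate pH 6 antigen retrieval.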

[29] = tested on: U-87 MG; test: Anti-angiogenic activity in tumor of human U87MG cells xenografted in nude BALB/c mouse assessed as reduction in number of blood vessels at 50 mg/kg, ip administered for 14 days by hematoxylin and eosin-staining based light microscopy co-treated with temozolamide; format: functional, organism-based; details: U-87MG ATCC
In short: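 U-87 MG flank xenografts (5 x 10⁵ cells) in male nude mice; ip treatment daily from about 50 mm³ for 14 days, with temozolomide at 50 mg/kg/day in the co-treatment arm. Vessel density counted on HE-stained 3 µm sections by hot-spot method, mean of four fields per tumor at x200, avoiding gross haemorrhage. One-way ANOVA/Dunnett.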

Cmax [23]: 34800 ng/mL
AUMC [24]: 7.6 µg·h²/mL
MRT [25]: 24 min
SMILES: O=c1[nH]c(CNC(CO)CO)c(I)c(=O)[nH]1
viability at 72 h, 250 µM [1]: 100%
viability at 72 h, 1000 µM [2]: 82%
viability at 72 h, 100 µM [3]: 102%
viability at 72 h, 250 µM [4]: 98%
viability at 72 h, 1000 µM [5]: 81%
viability at 72 h, 25 µM [6]: 101%
viability at 72 h, 100 µM [7]: 108%
viability at 72 h, 25 µM [8]: 105%
viability at 72 h, 250 µM [9]: 96%
viability at 72 h, 1000 µM [10]: 81%
viability at 72 h, 250 µM [11]: 100%
viability at 72 h, 25 µM [12]: 103%
viability at 72 h, 100 µM [13]: 99%
viability at 72 h, 250 µM [14]: 95%
viability at 72 h, 500 µM [15]: 91%
viability at 72 h, 25 µM [16]: 105%
viability at 72 h, 50 µM [17]: 102%
viability at 72 h, 100 µM [18]: 96%
viability at 72 h, 1000 µM [19]: 83%
viability at 72 h, 25 µM [20]: 99%
viability at 72 h, 500 µM [21]: 93%
viability at 72 h, 1000 µM [22]: 72%
Activity [26]: Non-Toxic
Activity [27]: Active
Activity [28]: inactive
Activity [29]: Active
